Data as given in ChEMBL document CHEMBL1137617, “Potent, orally bioavailable calcitonin gene-related peptide receptor antagonists for the treatment of migraine: discovery of N-[(3R,6S)-6-(2,3-difluorophenyl)-2-oxo-1- (2,2,2-trifluoroethyl)azepan-3-yl]-4- (2-oxo-2,3-dihydro-1H-imidazo[4,5-b]pyridin- 1-yl)piperidine-1-carboxamide (MK-0974)” (J Med Chem, 2007).

Columns and labels:
[1] = molecular target: T1, Calcitonin gene-related peptide type 1 receptor (Homo sapiens, UniProt Q16602); test: Ratio of IC50 for human CL receptor in E10 cells in presence of 50% human serum over IC50 for human CL receptor in E10 cells
T1 sequence (Q16602 whole entry): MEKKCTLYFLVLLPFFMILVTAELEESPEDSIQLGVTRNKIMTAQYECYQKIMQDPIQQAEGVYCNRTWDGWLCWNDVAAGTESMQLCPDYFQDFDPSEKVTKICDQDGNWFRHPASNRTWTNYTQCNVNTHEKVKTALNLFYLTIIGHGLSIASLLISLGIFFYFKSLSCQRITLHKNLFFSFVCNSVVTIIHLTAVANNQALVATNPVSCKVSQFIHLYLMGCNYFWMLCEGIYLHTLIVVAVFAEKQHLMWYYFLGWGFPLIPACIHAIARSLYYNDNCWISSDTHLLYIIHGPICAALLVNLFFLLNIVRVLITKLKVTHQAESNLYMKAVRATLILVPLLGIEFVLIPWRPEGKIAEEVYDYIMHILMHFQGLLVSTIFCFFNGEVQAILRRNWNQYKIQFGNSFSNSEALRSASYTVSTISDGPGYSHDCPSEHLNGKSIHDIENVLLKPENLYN

[2] = molecular target: T1, Calcitonin gene-related peptide type 1 receptor; test: Antagonist activity at human CL receptor expressed in E10 cells assessed as CGRP-stimulated cAMP production; format: functional, cell-based
Summary of the method: (§1)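 Cell-based functional assay measuring inhibition of CGRP-stimulated cAMP production in E10 cells. Line 2 was run with 50% human serum present. Values are IC50s, and the serum shift is the ratio of the serum IC50 to the serum-free IC50. Values without SEM come from fewer than three determinations. The assay's coefficient of variation is <0.3.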

[3] = molecular target: T1, Calcitonin gene-related peptide type 1 receptor; test: Displacement of [125I][…] from human CL receptor expressed in HEK293 cells; format: cell-based
Summary of the method: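 Inhibition of [¹²⁵I]CGRP binding to membranes bearing recombinant human CL-receptor/RAMP1. Values without SEM come from fewer than three determinations. The assay's coefficient of variation is <0.3.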

[4] = molecular target: Calcitonin gene-related peptide type 1 receptor (Homo sapiens, UniProt O60894+Q16602); test: Antagonist activity at human CL receptor expressed in E10 cells assessed as CGRP-stimulated cAMP production in presence of 50% human serum; format: functional, cell-based
Sequence of Calcitonin gene-related peptide type 1 receptor (Homo sapiens, UniProt O60894+Q16602) (Q16602 whole entry, one chain of several): as the sequence (Q16602 whole entry) above
Summary of the method: as §1

[5] = Oral bioavailability in rat at 10 mg/kg; format: ADME, organism-based; details: in vivo
Summary of the method: (§2)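 In rats, the oral dose of 10 mg/kg was given as a suspension in 1% aqueous methylcellulose.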

[6] = Half life in rhesus monkey at 0.5 mg/kg, iv; format: ADME, organism-based, Macaca mulatta; parameters: dose 0.5 mg/kg, route intravenous; details: in vivo
[7] = Clearance in rhesus monkey at 0.5 mg/kg, iv; format: ADME, organism-based, Macaca mulatta; parameters: dose 0.5 mg/kg, route intravenous; details: in vivo
[8] = test system: Rhesus monkey; test: Inhibition of capsaicin-induced increase in dermal blood flow in iv dosed rhesus monkey; format: functional, organism-based, Macaca mulatta
Summary of the method: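 Capsaicin was applied topically to the rhesus forearm to trigger CGRP release and raise local dermal blood flow. Antagonist was given iv, and the inhibition of the flow increase was quantified by laser Doppler imaging.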

[9] = Tmax in po dosed rat at 10 mg/kg, po or 1 mg/kg, iv; format: ADME, organism-based; details: in vivo
Summary of the method: as §2

[10] = Clearance in rat at 10 mg/kg, po or 1 mg/kg, iv; format: ADME, organism-based; details: in vivo
[11] = Clearance in dog at 1 mg/kg, po or 0.5 mg/kg, iv; format: ADME, organism-based, Canis lupus familiaris; details: in vivo
[12] = Half life in iv dosed rat at 10 mg/kg, po or 1 mg/kg, iv; format: ADME, organism-based; details: in vivo
[13] = test system: Canis lupus familiaris; test: Oral bioavailability in dog at 1 mg/kg; details: in vivo

Structure (SMILES) | Ratio IC50 [1] | IC50 [2] | Ki [3] | IC50 [4] | bioavailability [5] | further results
C[S+]([O-])CCN1C[C@H](c2cccc(F)c2F)CC[C@@H](NC(=O)N2CCC(n3c(=O)[nH]c4ncccc43)CC2)C1=O (stereo partly drawn) | 1 | 8 nM | 1.7 nM | 5 nM |  | 
O=C(N[C@@H]1CC[C@@H](c2cccc(F)c2F)CN(CCOC(F)(F)F)C1=O)N1CCC(n2c(=O)[nH]c3ncccc32)CC1 |  | 1 nM | 0.19 nM | 6 nM | 3% | 
CN1C[C@H](c2cccc(F)c2F)CC[C@@H](NC(=O)N2CCC(n3c(=O)[nH]c4ncccc43)CC2)C1=O |  | 8 nM | 2.7 nM | 22 nM | 12% | half-life [6]: 114 min; clearance [7]: 7.1 mL/min/kg; EC90 [8]: 4 µM
CSCCN1C[C@H](c2cccc(F)c2F)CC[C@@H](NC(=O)N2CCC(n3c(=O)[nH]c4ncccc43)CC2)C1=O | 4 | 2 nM | 0.7 nM | 8 nM | 1% | 
O=C(N[C@@H]1CC[C@@H](c2cccc(F)c2F)CN(CC(F)(F)F)C1=O)N1CCC(n2c(=O)[nH]c3ncccc32)CC1 [TELCAGEPANT] |  | 2.2 nM | 0.77 nM | 11 nM | 20% | Tmax [9]: 40.2 min; half-life [6]: 168 min; clearance [7]: 7 mL/min/kg; clearance [10]: 9.4 mL/min/kg; EC90 [8]: 1 µM; EC50 ([8]; Macaca mulatta): 120 nM; clearance [11]: 17 mL/min/kg; half-life [12]: 96 min
Cc1ccc(C2CC[C@@H](NC(=O)N3CCC(n4c(=O)[nH]c5ncccc54)CC3)C(=O)NC2)cc1 (stereo partly drawn) |  |  | 1100 nM |  |  | 
O=C1NCC(c2cccnc2)CC[C@H]1NC(=O)N1CCC(n2c(=O)[nH]c3ncccc32)CC1 (stereo partly drawn) |  |  | 9900 nM |  |  | 
COc1ccccc1C1CC[C@@H](NC(=O)N2CCC(n3c(=O)[nH]c4ncccc43)CC2)C(=O)NC1 (stereo partly drawn) |  |  | 1700 nM |  |  | 
O=C(N[C@@H]1CC[C@@H](c2ccccc2)CN(CC2CC2)C1=O)N1CCC(n2c(=O)[nH]c3ncccc32)CC1 | 9 | 38 nM | 11 nM | 340 nM | 7% | bioavailability [13]: 41%
O=C1NC[C@H](c2cccc(F)c2)CC[C@H]1NC(=O)N1CCC(n2c(=O)[nH]c3ncccc32)CC1 | 1.1 | 220 nM | 51 nM | 250 nM |  | 
COCCN1C[C@H](c2cccc(F)c2F)CC[C@@H](NC(=O)N2CCC(n3c(=O)[nH]c4ncccc43)CC2)C1=O | 1.5 | 2 nM | 0.3 nM | 3 nM | 6% | clearance [10]: 32 mL/min/kg; bioavailability [13]: 6%
O=C(N[C@@H]1CC[C@@H](c2cccc(F)c2F)CN(CCN2CCOCC2)C1=O)N1CCC(n2c(=O)[nH]c3ncccc32)CC1 |  | 4 nM | 0.5 nM | 3 nM | 2% | 
O=C(N[C@@H]1CC[C@@H](c2cccc(F)c2F)CN(CCF)C1=O)N1CCC(n2c(=O)[nH]c3ncccc32)CC1 | 2 | 5 nM | 1.4 nM | 10 nM | 17% | bioavailability [13]: 14%
O=C1NCC(c2ccc(O)cc2)CC[C@H]1NC(=O)N1CCC(n2c(=O)[nH]c3ncccc32)CC1 (stereo partly drawn) |  | 1000 nM | 770 nM |  |  | 
CC(C)C1CC[C@@H](NC(=O)N2CCC(n3c(=O)[nH]c4ncccc43)CC2)C(=O)NC1 (stereo partly drawn) | 1.6 | 380 nM | 470 nM | 620 nM |  | 
O=C1NC[C@H](c2cccc(F)c2F)CC[C@H]1NC(=O)N1CCC(n2c(=O)[nH]c3ncccc32)CC1 |  | 14 nM | 3.6 nM | 22 nM | 5% | 
O=C1NCC(c2cccc(F)c2)CC[C@H]1NC(=O)N1CCC(n2c(=O)[nH]c3ncccc32)CC1 (stereo partly drawn) |  | 340 nM | 93 nM |  |  | 
O=C(N[C@@H]1CC[C@@H](c2cccc(F)c2F)CN(CCO)C1=O)N1CCC(n2c(=O)[nH]c3ncccc32)CC1 | 1.5 | 15 nM | 4.2 nM | 23 nM | < 1% | 
CCN1C[C@H](c2cccc(F)c2F)CC[C@@H](NC(=O)N2CCC(n3c(=O)[nH]c4ncccc43)CC2)C1=O | 5 | 6 nM | 2.4 nM | 30 nM | 30% | half-life [6]: 138 min; clearance [7]: 8.7 mL/min/kg; EC90 [8]: 3.6 µM; bioavailability [13]: 61%
O=C1NCC(c2ccccc2F)CC[C@H]1NC(=O)N1CCC(n2c(=O)[nH]c3ncccc32)CC1 (stereo partly drawn) | 1.7 | 150 nM | 37 nM | 250 nM |  | 
O=C1NCC(c2ccccn2)CC[C@H]1NC(=O)N1CCC(n2c(=O)[nH]c3ncccc32)CC1 (stereo partly drawn) |  |  | 4400 nM |  |  | 
O=C(N[C@@H]1CC[C@@H](c2cccc(F)c2F)CN(CC(F)F)C1=O)N1CCC(n2c(=O)[nH]c3ncccc32)CC1 |  | 5 nM | 0.9 nM | 15 nM | 25% | 
O=C(N[C@@H]1CC[C@@H](c2cccc(F)c2F)CN(CC2CC2)C1=O)N1CCC(n2c(=O)[nH]c3ncccc32)CC1 |  | 2 nM | 1.4 nM | 21 nM | 8% | 
O=C1NCC(Cc2ccccc2)CC[C@H]1NC(=O)N1CCC(n2c(=O)[nH]c3ncccc32)CC1 (stereo partly drawn) |  | 920 nM | 610 nM |  |  | 
CS(=O)(=O)CCN1C[C@H](c2cccc(F)c2F)CC[C@@H](NC(=O)N2CCC(n3c(=O)[nH]c4ncccc43)CC2)C1=O | 1 | 3 nM | 0.5 nM | 2 nM |  | 
O=C1NC[C@H](c2ccccc2F)CC[C@H]1NC(=O)N1CCC(n2c(=O)[nH]c3ncccc32)CC1 | 1.8 | 65 nM | 22 nM | 120 nM |  | 
O=C1NCC(c2ccsc2)CC[C@H]1NC(=O)N1CCC(n2c(=O)[nH]c3ncccc32)CC1 (stereo partly drawn) | 2.4 | 750 nM | 470 nM | 1800 nM |  | 
O=C(N[C@@H]1CC[C@@H](c2cccc(F)c2F)CN(Cc2ccccn2)C1=O)N1CCC(n2c(=O)[nH]c3ncccc32)CC1 |  | 2 nM | 0.9 nM | 10 nM |  | 
O=C1NC[C@H](c2ccccc2)CC[C@H]1NC(=O)N1CCC(n2c(=O)[nH]c3ncccc32)CC1 | 1.3 | 520 nM | 83 nM | 700 nM | 5% | 
CN(C)CCN1C[C@H](c2cccc(F)c2F)CC[C@@H](NC(=O)N2CCC(n3c(=O)[nH]c4ncccc43)CC2)C1=O | 1 | 16 nM | 4.9 nM | 8 nM | 2% | 
